Measurements published in ChEMBL document CHEMBL2311469, “Development of new cathepsin B inhibitors: combining bioisosteric replacements and structure-based design to explore the structure-activity relationships of nitroxoline derivatives” (J Med Chem, 2013).
Activity calls are given as the source filed them. No cut-off for these calls is given here.

Experiments:
Cathepsin B [1] = target: T1, Cathepsin B (Homo sapiens, UniProt P07858); assay: Competitive inhibition of human recombinant cathepsin B exopeptidase activity using Abz-Gly-Ile-Val-Arg-Ala-Lys(Dnp)-OH substrate assessed as inhibition constant for enzyme-inhibitor complex
Method in brief: (§1)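 Human recombinant catB, preactivated 5 min at 37 °C in assay buffer containing 0.1% PEG 8000, 5 mM DTT and 1.5 mM EDTA. […] Exopeptidase: 60 mM acetate pH 5.0, Abz-GIVRAK(Dnp)-OH 1/3/6 μM (Km 6.3 μM). Inhibitor 0–200 μM, 5% DMSO, 37 °C, fluorescence rate; two runs in duplicate.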

Cathepsin B [2] = target: T1, Cathepsin B; assay: Uncompetitive inhibition of human recombinant […] assessed as inhibition constant for enzyme-substrate-inhibitor complex
Cathepsin B [3] = target: T1, Cathepsin B; assay: Mixed inhibition of human recombinant cathepsin B […] assessed as inhibition constant for enzyme-inhibitor complex
Cathepsin B [4] = target: T1, Cathepsin B; assay: Noncompetitive inhibition of human recombinant cathepsin B exopeptidase activity using Abz-Gly-Ile-Val-Arg-Ala-Lys(Dnp)-OH substrate; method in brief: as §1
Cathepsin B [5] = target: T1, Cathepsin B; assay: Mixed inhibition of human recombinant cathepsin B endopeptidase activity using Z-Arg-Arg-AMC substrate assessed as inhibition constant for enzyme-substrate-inhibitor complex
Homo sapiens [6] = organism: Homo sapiens; assay: Selectivity ratio of Ki for human recombinant cathepsin L to Ki for human recombinant cathepsin B
Pro-cathepsin H [7] = target: T2, Pro-cathepsin H (Homo sapiens, UniProt P09668); assay: Noncompetitive inhibition of human liver cathepsin H endopeptidase activity using R-AMC substrate assessed as inhibition constant for enzyme-substrate-inhibitor complex
T2 sequence (P09668 whole entry): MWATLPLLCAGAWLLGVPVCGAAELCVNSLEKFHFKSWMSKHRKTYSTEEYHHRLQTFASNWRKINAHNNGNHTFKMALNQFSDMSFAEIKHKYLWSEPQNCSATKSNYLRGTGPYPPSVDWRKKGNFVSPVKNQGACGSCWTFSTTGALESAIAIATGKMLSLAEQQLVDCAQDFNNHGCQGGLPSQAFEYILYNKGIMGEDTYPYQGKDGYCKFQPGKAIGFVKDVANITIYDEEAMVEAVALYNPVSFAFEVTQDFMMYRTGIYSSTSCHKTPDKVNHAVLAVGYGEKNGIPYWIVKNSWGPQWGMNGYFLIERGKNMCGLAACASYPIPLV
Method in brief: (§2)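 Native catH isolated from human liver was preactivated for 5 min at 37 °C in 100 mM phosphate pH 6.8 with 0.1% PEG 8000, 5 mM DTT and 1.5 mM EDTA. Arg-AMC was used at 20, 80 and 160 μM, with inhibitor at 0–200 μM (seven levels) and 5% DMSO. […] Run twice in duplicate.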

Procathepsin L = Procathepsin L (Homo sapiens, UniProt P07711); assay: Competitive inhibition of human recombinant cathepsin L endopeptidase activity using Z-FR-AMC substrate expressed in Escherichia coli assessed as inhibition constant for enzyme-inhibitor complex
Method in brief: (§3)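 Ki from rates at three substrate levels with inhibitor at 0, 20, 40, 60, 80, 100 and 200 μM. Enzymes were preactivated 5 min at 37 °C. CatL (recombinant, E. coli): 100 mM acetate pH 5.5, Z-Phe-Arg-AMC 0.5/1/4 μM. CatH (native, human liver): 100 mM phosphate pH 6.8, Arg-AMC 20/80/160 μM. Buffers held 0.1% PEG 8000, 5 mM DTT and 1.5 mM EDTA, plus 5% DMSO. Two runs in duplicate.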

Pro-cathepsin H [8] = target: T2, Pro-cathepsin H; assay: Noncompetitive inhibition of human liver cathepsin H endopeptidase activity using R-AMC substrate assessed as inhibition constant for enzyme-inhibitor complex; method in brief: as §2
Homo sapiens [9] = organism: Homo sapiens; assay: Selectivity ratio of Ki for human liver cathepsin H to Ki for human recombinant cathepsin B
MCF-10A [10] = assay: Inhibition of human MCF10A neoT cell invasion expressing c-Ha-Ras oncogene at 5 uM after 30 mins relative to DMSO-treated control; assay type: functional; settings: 72 h, in the assay text read “after 72 hrs” for “after 30 mins”
Method in brief: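 xCELLigence CIM-16 invasion assay. Upper chamber coated with 5 mg/mL Matrigel; lower well coated with bovine fibronectin. Compound 5 μM or 0.05% DMSO in both chambers, equilibrated 30 min at 37 °C. Then 3 × 10^4 cells seeded in serum-free medium, cell index read every 15 min for 72 h. Invasion = cell index with compound / DMSO; mean ± SD, n = 4, two experiments.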

Cathepsin B [11] = target: T1, Cathepsin B; assay: Inhibition of human recombinant cathepsin B exopeptidase activity using Abz-Gly-Ile-Val-Arg-Ala-Lys(Dnp)-OH substrate
Cathepsin B [12] = target: T1, Cathepsin B; assay: Inhibition of human recombinant cathepsin B endopeptidase activity using Z-Arg-Arg-AMC substrate
Pro-cathepsin H [13] = target: T2, Pro-cathepsin H; assay: Uncompetitive inhibition of human liver cathepsin H endopeptidase activity using R-AMC substrate assessed as inhibition constant for enzyme-substrate-inhibitor complex; method in brief: as §3
Cathepsin B [14] = target: T1, Cathepsin B; assay: Inhibition of human recombinant cathepsin B endopeptidase activity using Z-Arg-Arg-AMC substrate at 50 uM
Method in brief: (§4)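 Single-point screen at 50 μM inhibitor with 5% DMSO and 0.01% Triton X-100, at 37 °C. Endopeptidase: catB 5 nM with Z-Arg-Arg-AMC 5 μM, phosphate pH 6.0, ex 380/em 460 nm. Exopeptidase: catB 0.5 nM with Abz-GIVRAK(Dnp)-OH 1 μM, acetate pH 5.0, ex 320/em 420 nm. Relative inhibition = 100(1 − vi/vo). Two runs in duplicate.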

Cathepsin B [15] = target: T1, Cathepsin B; assay: Mixed inhibition of cathepsin B (unknown origin) endopeptidase activity assessed as inhibition constant for enzyme-substrate-inhibitor complex
Cathepsin B [16] = target: T1, Cathepsin B; assay: Noncompetitive inhibition of cathepsin B (unknown origin) exopeptidase activity assessed as inhibition constant for enzyme-inhibitor complex
Cathepsin B [17] = target: T1, Cathepsin B; assay: Inhibition of human recombinant cathepsin B exopeptidase activity using Abz-Gly-Ile-Val-Arg-Ala-Lys(Dnp)-OH substrate at 50 uM; method in brief: as §4
Cathepsin B [18] = target: T1, Cathepsin B; assay: Mixed inhibition of cathepsin B (unknown origin) endopeptidase activity assessed as inhibition constant for enzyme-inhibitor complex
MCF-10A [19] = assay: Increase in proliferation of human MCF10A neoT cells expressing c-Ha-Ras oncogene at 5 uM measured at 15 mins interval up to 3 days; assay type: ADME, cell-based
Method in brief: (§5)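 MCF-10A neoT cells, 7500 per well, monitored on the xCELLigence impedance system (cell index read every 15 min). After ~10 h, in log growth, 2.5 or 5 μM compound or 0.2% DMSO was added. Run for 72 h, with medium containing inhibitor renewed every 24 h.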

MCF-10A [20] = assay: Cytotoxicity against human MCF10A neoT cells expressing c-Ha-Ras oncogene at 2.5 uM measured at 15 mins interval up to 3 days; assay type: cell-based; method in brief: as §5
Cathepsin B [21] = target: T1, Cathepsin B; settings: MCF10A neoT, 5 uM
MCF-10A [22] = assay: Increase in proliferation of human MCF10A neoT cells expressing c-Ha-Ras oncogene at 2.5 uM measured at 15 mins interval up to 3 days; assay type: ADME, cell-based; method in brief: as §5
MCF-10A [23] = assay: Cytotoxicity against human MCF10A neoT cells expressing c-Ha-Ras oncogene at 5 uM measured at 15 mins interval up to 3 days; assay type: cell-based; method in brief: as §5
Cathepsin B [24] = target: T1, Cathepsin B; settings: MCF10A neoT, 5 uM; remark: listed apart in the source
Cathepsin B [25] = target: T1, Cathepsin B; assay: Mixed inhibition of human recombinant cathepsin B exopeptidase activity using Abz-Gly-Ile-Val-Arg-Ala-Lys(Dnp)-OH substrate assessed as inhibition constant for enzyme-inhibitor complex
Method in brief: (§6)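 Recombinant human catB was preactivated for 5 min at 37 °C in 60 mM acetate pH 5.0 with 0.1% PEG 8000, 5 mM DTT and 1.5 mM EDTA. Abz-GIVRAK(Dnp)-OH was used at 1, 3 and 6 μM (Km 6.3 μM), with inhibitor at 0–200 μM (seven levels) and 5% DMSO. […] Run twice, each in duplicate.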

Cathepsin B [26] = target: T1, Cathepsin B; assay: Mixed inhibition of human recombinant cathepsin B exopeptidase activity using Abz-Gly-Ile-Val-Arg-Ala-Lys(Dnp)-OH substrate assessed as inhibition constant for enzyme-substrate-inhibitor complex; method in brief: as §6

Chain of Procathepsin L (P07711 whole entry): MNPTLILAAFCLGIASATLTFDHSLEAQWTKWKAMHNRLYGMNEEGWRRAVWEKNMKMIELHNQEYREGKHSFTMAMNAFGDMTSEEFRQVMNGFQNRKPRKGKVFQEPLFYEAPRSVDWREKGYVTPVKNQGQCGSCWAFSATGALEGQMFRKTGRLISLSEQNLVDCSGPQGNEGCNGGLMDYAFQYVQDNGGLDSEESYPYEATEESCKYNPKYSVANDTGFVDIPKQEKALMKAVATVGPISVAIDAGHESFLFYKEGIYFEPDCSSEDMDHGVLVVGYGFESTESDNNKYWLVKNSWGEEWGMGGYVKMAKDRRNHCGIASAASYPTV

Ki (Cathepsin B [4]) [µM]	SMILES	Ki (Cathepsin B [3]) [µM]	Ki (Cathepsin B [5]) [µM]	other results
	O=C(O)c1cc([N+](=O)[O-])c2cccnc2c1O			Ki (Cathepsin B [1]): 221 µM; Ki (Cathepsin B [2]): 117 µM
130	CCOC(=O)[C@@H]1CCCC[C@@H]1NCc1cc([N+](=O)[O-])c2cccnc2c1O	132	74	
147	Nc1ccc([N+](=O)[O-])c2ccccc12	217	111	
364	O=[N+]([O-])c1cc(CN2CCN(Cc3cccnc3)CC2)c(O)c2ncccc12	311	171	
	CCCNC(=O)[C@H]1O[C@@H]1C(=O)N[C@H](C(=O)N1CCC[C@H]1C(=O)O)C(C)CC (single isomer, unassigned)			inhibition at 5 µM (MCF-10A [10]): 48%
	CN(C)c1ccc([N+](=O)[O-])c2cccnc12			inhibition (Cathepsin B [11]): inactive; inhibition (Cathepsin B [12]): inactive
	N#CCN(CC#N)c1ccc([N+](=O)[O-])c2ccccc12			inhibition (Cathepsin B [11]): inactive; inhibition (Cathepsin B [12]): inactive
136	CCNCc1cc([N+](=O)[O-])c2cccnc2c1O	117	82	
172	CN(CC#N)Cc1cc([N+](=O)[O-])c2cccnc2c1O	126	76	
212	Nc1c(Br)cc([N+](=O)[O-])c2ccccc12			Ratio Ki (Homo sapiens [6]): > 6; Ki (Pro-cathepsin H [13]): 354 µM; Ki (Cathepsin B [2]): 32 µM; Ki (Procathepsin L): 182 µM; Ratio Ki (Homo sapiens [9]): 11
	C#CCNc1ccc([N+](=O)[O-])c2cccnc12			inhibition (Cathepsin B [11]): inactive; inhibition (Cathepsin B [12]): inactive
162	O=[N+]([O-])c1cc(CN2CCN(Cc3ccncc3)CC2)c(O)c2ncccc12	143	94	
	CN(Cc1ccccc1)c1ccc([N+](=O)[O-])c2cccnc12	242	137	Ki (Cathepsin B [1]): 196 µM
154	O=[N+]([O-])c1cc(CNCc2ccccc2)c(O)c2ncccc12	198	58	
156	CCOC(=O)N1CCN(Cc2cc([N+](=O)[O-])c3cccnc3c2O)CC1	129	87	
	O=S(=O)(O)c1ccc(O)c2ccccc12			inhibition (Cathepsin B [12]): inactive
	O=[N+]([O-])c1ccc(O)c2ncccc12 [NITROXOLINE]			inhibition (Cathepsin B [14]): 21.9%; Ki (Cathepsin B [15]): 39.5 µM; Ki (Cathepsin B [16]): 272 µM; Ratio Ki (Homo sapiens [6]): 4.8; inhibition (Cathepsin B [17]): 24.7%; Ki (Cathepsin B [18]): 154 µM; Ratio Ki (Homo sapiens [9]): 7.4
	N#CCNc1ccc([N+](=O)[O-])c2ccccc12			inhibition (Cathepsin B [11]): inactive; inhibition (Cathepsin B [12]): inactive
	O=[N+]([O-])c1ccc(N2CCCC2)c2ncccc12			inhibition (Cathepsin B [11]): inactive
426	N#CCNCc1cc([N+](=O)[O-])c2cccnc2c1O			Activity (MCF-10A [19]): 117%; Activity (MCF-10A [20]): Non-toxic; Ratio Ki (Homo sapiens [6]): 23; inhibition (Cathepsin B [21]): Active; Activity (MCF-10A [22]): 113%; Ki (Pro-cathepsin H [7]): 129 µM; Ki (Cathepsin B [2]): 5 µM; Ki (Procathepsin L): 124 µM; Ki (Pro-cathepsin H [8]): 129 µM; Activity (MCF-10A [23]): Non-toxic; inhibition (Cathepsin B [24]): Active; inhibition at 5 µM (MCF-10A [10]): 80%; Ratio Ki (Homo sapiens [9]): 24
	O=[N+]([O-])c1ccc(O)c2ccccc12	373	84	inhibition (Cathepsin B [11]): inactive
	O=C(O)[C@@H]1CCCC[C@@H]1NCc1cc([N+](=O)[O-])c2cccnc2c1O	181	125	Ki (Cathepsin B [1]): 250 µM
	Nc1c(O)cc(S(=O)(=O)O)c2ccccc12			inhibition (Cathepsin B [12]): inactive
	N#CCN(Cc1ccccc1)Cc1cc([N+](=O)[O-])c2cccnc2c1O			Ki (Cathepsin B [25]): 79 µM; Ki (Cathepsin B [26]): 8 µM; Ki (Cathepsin B [2]): 19 µM
	CCN(CC)C(=O)C1CCCN(c2ccc([N+](=O)[O-])c3cccnc23)C1 (racemic)	155	117	Ki (Cathepsin B [25]): 105 µM; Ki (Cathepsin B [26]): 36 µM
243	C[C@@H]1CCCCN1Cc1cc([N+](=O)[O-])c2cccnc2c1O	203	116	

SMILES	Ki (Cathepsin B [4]) [µM]	Ki (Cathepsin B [3]) [µM]	Ki (Cathepsin B [5]) [µM]	other results
CN(CCc1ccccc1)c1ccc([N+](=O)[O-])c2cccnc12	350			Ki (Cathepsin B [2]): 175 µM
CC1CCN(c2ccc([N+](=O)[O-])c3cccnc23)CC1	24	207	105	Ratio Ki (Homo sapiens [6]): 6; Ki (Pro-cathepsin H [7]): 221 µM; Ki (Procathepsin L): 155 µM; Ki (Pro-cathepsin H [8]): 221 µM; Ratio Ki (Homo sapiens [9]): 9
O=[N+]([O-])c1ccc(N2CCCC2)c2ccccc12	34	170	277	Ratio Ki (Homo sapiens [6]): > 6; Ki (Pro-cathepsin H [13]): 251 µM; Ki (Procathepsin L): 245 µM; Ratio Ki (Homo sapiens [9]): 7
O=[N+]([O-])c1ccc(NCc2ccccc2)c2ncccc12	364	349	127	
O=[N+]([O-])c1ccc(N2CCOCC2)c2ncccc12	155	180	153	
CCOC(=O)C1CCN(c2ccc([N+](=O)[O-])c3cccnc23)CC1	38	162	113	
O=[N+]([O-])c1cc([N+](=O)[O-])c2cccnc2c1O	146			Ki (Cathepsin B [2]): 72 µM
O=[N+]([O-])c1ccc(NCc2ccccn2)c2ncccc12	47	107	87	
O=[N+]([O-])c1ccc(N2CCOCC2)c2ccccc12	85	289	125	
